Published values gathered from unrelated publications.
Protocols differ between the studies behind these lines.
Target: Glycogen synthase kinase-3 beta (GSK3B, Homo sapiens, UniProt P49841)
Technique: competition with immobilised ligand

SMILES | assay | conditions | remaining binding [%]
O=C(NCC1CCOCC1)c1n[nH]cc1NC(=O)c1c(F)cccc1F | binding | 1 µM | 0.2
N#Cc1ccccc1CSc1nnc2c(n1)[nH]c1ccccc12 | binding | 10 µM | 100
O=C(NCCCN1CCOCC1)c1ccc(Nc2ncc(Cl)c(-c3ccc(Cl)s3)n2)cc1 | binding | 1 µM | 95
CN(CCCC(F)(F)F)c1nccc(-c2cnn3ncccc23)n1 | binding | 1 µM | 87
FC(F)(F)Oc1cccc(-c2cnc3ccc(-c4ccncc4)nn23)c1 | cell-free assay | 5 µM | 78
CN(C)CC#Cc1ccc(OCCCc2sc(N3CCc4cccc(C(=O)Nc5nc6ccccc6s5)c4C3)nc2C(=O)O)c(F)c1 | cell-free assay | 1 µM | 93
c1cnn2ncc(-c3ccnc(N4CCC45COC5)n3)c2c1 | binding | 1 µM | 77
COc1cnc(Nc2cccc(S(N)(=O)=O)c2)nc1N1CCN(c2ccccc2)C(=O)C1 | binding | 1 µM | 91
CN([C@@H]1CCc2c(CC(=O)O)c3ccccc3n2C1)S(=O)(=O)c1ccc(F)cc1 | cell-free assay | 1 µM | 93
O=C(NCCCN1CCOCC1)c1ccc(Nc2nccc(-c3cc4ccccc4s3)n2)cc1 | binding | 1 µM | 73
COc1cc(-c2cn(C3CCc4ccccc4N(CC(F)(F)F)C3=O)nn2)ccc1-n1ccc(C)n1 (stereo not shown) | cell-free assay | 1 µM | 85
O=C(c1ccc(Nc2ncc(Cl)c(-c3cc4ccccc4s3)n2)cc1)N1CCC(N2CCCC2)CC1 | binding | 1 µM | 37
O=C(Nc1ccc(Oc2ccc(F)cc2)cc1)N1CCc2ncccc2[C@H]1c1ccc(F)cc1 | cell-free assay | 1 µM | 100
CC(C)(C)c1ccc(-c2nc(CBr)nn2-c2cccc(O)c2)cc1 | cell-free assay | 10 µM | 81
CC(C)CC(=O)N1CCc2nc(-c3ccc(Br)cc3)nc(N(C)Cc3ccccc3)c2C1 | cell-free assay | 0.1 µM | 100
C[C@@H](c1ccc(-n2cnc3c(N)ncnc32)cc1)N1CCc2nn(C)c(Cc3ccccc3)c2C1=O | binding | 0.1 µM | 58
C[C@@H]1CN(c2ccc3ncc(-c4ccc5[nH]nc(C6CC6)c5c4)n3n2)C[C@H](C)O1 | binding | 50 nM | 76
COC(=O)Nc1nc2ccc(C(=O)c3ccccc3)cc2[nH]1 | cell-free assay | 10 µM | 35
COc1ncc2cc3ccccc3nc2c1C#N | cell-free assay | 5 µM | 99
